Assay results published in ChEMBL document CHEMBL1133148 (Bioorg Med Chem Lett, 2000).

Tests used:
Mu-type opioid receptor [1] = target: T1, Mu-type opioid receptor (Rattus norvegicus, UniProt P33535); test: Concentration required for inhibition of [3H]DAMGO binding to Opioid receptor mu 1 in rat brain membranes; assay type: cell membranes
How it was run: (§1)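 Rat brain minus cerebellum, homogenised in 0.32 M sucrose and spun. The membrane pellet was preincubated 1 h at room temperature in Tris pH 7.5/NaCl to strip endogenous opioids. Filtration, scintillation counting.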

Mu-type opioid receptor [2] = target: T1, Mu-type opioid receptor; test: Binding affinity towards Opioid receptor mu 1; how it was run: as §1

T1 sequence (P33535 whole entry): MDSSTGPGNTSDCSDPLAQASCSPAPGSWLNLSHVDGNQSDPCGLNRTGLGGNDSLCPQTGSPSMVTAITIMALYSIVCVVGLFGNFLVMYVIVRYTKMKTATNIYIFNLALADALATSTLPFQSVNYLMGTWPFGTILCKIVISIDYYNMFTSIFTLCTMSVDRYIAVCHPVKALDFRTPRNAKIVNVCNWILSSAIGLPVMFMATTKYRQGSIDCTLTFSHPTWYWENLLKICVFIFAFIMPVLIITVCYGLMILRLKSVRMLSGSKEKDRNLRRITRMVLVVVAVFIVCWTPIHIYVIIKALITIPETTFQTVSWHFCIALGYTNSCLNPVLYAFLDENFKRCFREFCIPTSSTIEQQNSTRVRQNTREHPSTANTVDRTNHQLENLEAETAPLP

Row | SMILES | IC50 (Mu-type opioid receptor [1]) [nM] | Ki (Mu-type opioid receptor [2]) [nM]
1 | NC(=O)CC(NC(=O)[C@H](Cc1c[nH]c2ccccc12)NC(=O)[C@@H]1CCCN1C(=O)[C@@H](N)Cc1ccc(O)cc1)c1ccccc1 (stereo partly drawn) | 680 | 908
2 | NC(=O)[C@H](Cc1ccccc1)NC(=O)[C@H](Cc1c[nH]c2ccccc12)NC(=O)C[C@H]1CCCN1C(=O)[C@@H](N)Cc1ccc(O)cc1 | 1.8 | 0.33
3 | NC(=O)[C@H](Cc1ccccc1)NC(=O)CC(NC(=O)[C@@H]1CCCN1C(=O)C(N)Cc1ccc(O)cc1)c1c[nH]c2ccccc12 (single isomer, unassigned) |  | > 1000
4 | NC(=O)[C@H](Cc1ccccc1)NC(=O)[C@H](Cc1c[nH]c2ccccc12)NC(=O)C[C@@H]1CCCN1C(=O)[C@@H](N)Cc1ccc(O)cc1 | 72 | 10.4
5 | NC(=O)[C@H](Cc1ccccc1)NC(=O)[C@H](Cc1c[nH]c2ccccc12)NC(=O)[C@@H]1CCCN1C(=O)CC(N)c1ccc(O)cc1 (stereo partly drawn) |  | > 1000
